# Active and inactive are the calls of the source. Unless noted, no rule for the calls is given here.
# Experiments:
# [1] = Recombinant Mtb pantothenate synthetase (PanC) inhibitors, coupled enzyme, confirmatory (AID 375); conditions: coupled enzyme assay; measured here: coupling enzymes IC50 repeat trials unless noted;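 as to inhibition: 0% = full reaction with vehicle and 100% = no enzyme background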
# [2] = target: Pantothenate synthetase (Mycobacterium tuberculosis (strain ATCC 25618 / H37Rv)) (UniProt P9WIL5); test: as above; conditions: coupled enzyme assay; at 10 µM, stronger effect = higher value
# Chain of Pantothenate synthetase (Mycobacterium tuberculosis (strain ATCC 25618 / H37Rv)) (P9WIL5 whole entry, looked up): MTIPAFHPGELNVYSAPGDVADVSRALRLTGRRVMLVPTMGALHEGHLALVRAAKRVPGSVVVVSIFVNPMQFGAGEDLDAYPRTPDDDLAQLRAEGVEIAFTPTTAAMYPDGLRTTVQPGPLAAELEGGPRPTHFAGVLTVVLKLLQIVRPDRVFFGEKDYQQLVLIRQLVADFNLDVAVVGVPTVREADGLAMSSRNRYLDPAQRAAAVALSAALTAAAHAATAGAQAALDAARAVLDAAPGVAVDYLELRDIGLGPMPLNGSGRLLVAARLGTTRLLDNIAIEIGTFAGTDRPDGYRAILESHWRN
# [3] = SK-BR-3 cell growth inhibitors, pilot screen, 24 h, human (AID 572;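 active = viability at or below 10% of carrier control in both of two separate runs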;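 also: compound exposure lasted between 18 and 24 h rather than exactly 24 h; 100% = carrier-treated control wells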); conditions: SK-BR-3 viability, CellTiter-Glo luminescence, at 10 µM, stronger effect = lower value
# [4] = HUVEC growth inhibition – cell-based, human, primary screen (AID 575;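 active = viability at or below 30% in both replicate assays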;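 also: 100% = median of untreated cell wells with 0.1% DMSO on each plate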); conditions: HUVEC proliferation, CellTiter-Glo luminescence, 72 h; at 10 µM; stronger effect = lower value
# In short: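 Assay system: primary human umbilical vein endothelial cells / Buffer or medium: endothelial basal medium with 2% FBS plus growth supplements / Compound dosing: one dose, 10 µM final, 0.1% DMSO / Timing: 72 h treatment at 37 °C / Signal: CTG luminescence / Benchmarks: 32 DMSO-only cell-control wells (high), 32 MePR drug-control wells (low) per plate / Plate: collagen-coated 384-well format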
# [5] = reversal of MRP1-mediated doxorubicin resistance, pilot screen, H69AR cells, doxorubicin co-treatment (AID 601;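 active = viability loss from added drug above about 55%, and viability with drug at most 40%, in both replicates, limit read from the data, passing the limit was not always enough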); conditions: CellTiter-Glo, 72 h, at 10 µM
# [6] = 384-well plate pilot, post-Golgi transport modulator project, inhibition of yeast transport mutant growth (AID 636; in the data active = inhibition above about 31%); conditions: absorbance 615 nm, about 18 h, stronger effect = higher value
# [7] = growth suppression of yeast trafficking mutant, preliminary HTS, modulators of trafficking downstream of Golgi apparatus project, 1536-format plate, OD 615 nm (AID 637; in the data active = inhibition above about 30%); conditions: yeast transport mutant growth, absorbance 615 nm, 18 h; stronger effect = higher value
compound,measurement,setting,value
COc1cccc(-c2cc(C(=O)Nc3cc(C)n(Cc4ccc(Cl)cc4)n3)no2)c1,IC50,[1],> 100 µM
same,inhibition,[2],0% (inactive)
Cc1cc(NC(=O)c2noc3c2CCCC3)nn1Cc1ccc(Cl)cc1,IC50,[1],> 100 µM
same,outcome,[2],inactive
Cc1ccccc1NC(=O)C1CCC(C)(C(=O)O)C1(C)C (centres undefined),inhibition,[2],0% (inactive)
CCn1cc(C2=NOC(C(=O)Nc3cc(C)nn3-c3ccccc3)C2)c(C)n1 (centres undefined),inhibition,[2],0% (inactive)
O=C(CN1C(=O)c2ccccc2C1=O)Nc1ccc(S(=O)(=O)NCC2CCCO2)cc1 (centres undefined),inhibition,[2],0% (inactive)
Cc1ccc(Cn2ccc(NC(=O)c3noc4c3CCCC4)n2)cc1,IC50,[1],> 100 µM
same,inhibition,[2],0% (inactive)
Cc1ccc(Cn2ccc(NC(=O)c3cc(-c4cccc(Cl)c4)on3)n2)cc1,IC50,[1],> 100 µM
same,outcome,[2],inactive
CSc1ccccc1N=CC1=C(O)CC(C)(C)CC1=O,inhibition,[2],0% (inactive)
Cc1ccc(Cn2ccc(NC(=O)c3cc(-c4ccc(Br)cc4)on3)n2)cc1,IC50,[1],> 100 µM
same,outcome,[2],inactive
COc1ccc2c(c1)CCc1c(C(=O)Nc3cc(C)n(Cc4ccc(Cl)cc4)n3)noc1-2,IC50,[1],> 100 µM
same,outcome,[2],inactive
Cc1cc(C(F)(F)F)nc(SCC(=O)NC2=NC(=O)C(C)S2)n1 (centres undefined),inhibition,[2],2% (inactive)
COc1ccc(S(=O)(=O)NC(C)C(=O)Nc2cccc(C(C)=O)c2)cc1 (centres undefined),inhibition,[2],0% (inactive)
Cc1ccc(Cn2ccc(NC(=O)c3noc4c3CCCCC4)n2)cc1,IC50,[1],> 100 µM
same,outcome,[2],inactive
COc1ccc(-c2nc(CSCC(=O)N3CCN(c4cccc(C)c4)C(C)C3)c(C)o2)cc1OC (centres undefined),inhibition,[2],0% (inactive)
O=C(c1ccc(Cl)cc1)N1CCCOC1,inhibition,[2],4% (inactive)
COc1ccccc1-c1cc(C(=O)Nc2cc(C)n(Cc3ccc(Cl)cc3)n2)no1,IC50,[1],> 100 µM
same,outcome,[2],inactive
O=c1oc2c3c4c(cc2cc1-c1nc2ccccc2[nH]1)CCCN4CCC3,inhibition,[2],4% (inactive)
Cc1nc(NC2=NCN(CCN3CCOCC3)CN2)nc2c(C)cccc12,inhibition,[2],0% (inactive)
Cc1ccc(Cn2ccc(NC(=O)c3cc(-c4ccccc4)on3)n2)cc1,IC50,[1],> 100 µM
same,outcome,[2],inactive
Cc1cc(NC(=O)c2noc3c2CCCCC3)nn1Cc1ccc(Cl)cc1,IC50,[1],> 100 µM
same,outcome,[2],inactive
O=c1c2ccccc2[se]n1-c1ccccc1,IC50,[1],0.485 µM [measured here: coupling enzymes counter-screen IC50]
same,viability,[3],67% (inactive)
same,viability,[4],42.1% (inactive)
same,differential viability (reversal),"[5]; H69AR cells + 2 uM doxorubicin, stronger effect = higher value",2.39% (inactive)
same,viability,"[5]; H69AR cells + 2 uM doxorubicin, measured here: viability with 2 uM doxorubicin, stronger effect = lower value",1.34%
same,viability,"[5]; H69AR cells, compound alone cytotoxicity",3.73%
same,inhibition,[6],0.65% (inactive)
same,inhibition,[7],-0.5% (inactive)
Cc1ccc(Cn2ccc(NC(=O)c3cc(-c4ccco4)on3)n2)cc1,IC50,[1],> 100 µM
same,outcome,[2],inactive
COc1ccc(CC(=O)OCc2nnc(C3COc4ccccc4O3)o2)cc1OC (centres undefined),inhibition,[2],0% (inactive)
Cc1ccc(Cn2ccc(NC(=O)c3cc(-c4cccs4)on3)n2)cc1,IC50,[1],> 100 µM
same,inhibition,[2],3% (inactive)
Cn1cc(Cl)c(C(=O)N(Cc2ccccc2)c2ccccn2)n1,inhibition,[2],0% (inactive)
Cc1oc(-c2ccccc2Cl)nc1CSCC(=O)N1CCCC1,inhibition,[2],1% (inactive)
Cc1cc(NC(=O)c2cc(-c3cccs3)on2)nn1Cc1ccc(Cl)cc1,IC50,[1],> 100 µM
same,outcome,[2],inactive
Cc1ccccc1Cn1cc(NC(=O)c2noc3c2CC(C(C)(C)C)CC3)cn1 (centres undefined),IC50,[1],> 100 µM
same,outcome,[2],active
CN(c1ccccc1)S(=O)(=O)c1cc(C(=O)N2CCN(c3ccccn3)CC2)ccc1Cl,inhibition,[2],0% (inactive)
Cc1cc(NC(=O)c2cc(-c3ccco3)on2)nn1Cc1ccc(Cl)cc1,IC50,[1],> 100 µM
same,outcome,[2],inactive
Cc1ccc(Cn2ccc(NC(=O)c3cc(-c4ccc(F)cc4)on3)n2)cc1,IC50,[1],> 100 µM
same,outcome,[2],inactive
COc1ccc2c(c1)CCc1c(C(=O)Nc3ccn(Cc4ccc(C)cc4)n3)noc1-2,IC50,[1],> 100 µM
same,outcome,[2],inactive
CCOC(=O)N1CCN(Cc2cc(=O)oc3ccc4ccccc4c23)CC1,inhibition,[2],6% (inactive)
COc1ccc2c3c(c(=O)oc2c1OCC(N)=O)CCCC3,inhibition,[2],2% (inactive)
Cc1cc(C(=O)Nc2cc(C)n(Cc3ccc(Cl)cc3)n2)no1,IC50,[1],> 100 µM
same,inhibition,[2],3% (inactive)
CCOC(=O)C1/C(=N\O)CC(C)(O)C(C(=O)OCC)C1c1ccc(N(C)C)cc1 (centres undefined),inhibition,[2],0% (inactive)
COc1ccc(OC)c(-c2cc(C(=O)Nc3cc(C)n(Cc4ccc(Cl)cc4)n3)no2)c1,IC50,[1],> 100 µM
same,outcome,[2],inactive
Cc1ccc(Cn2ccc(NC(=O)c3cc(-c4ccc(Cl)cc4)on3)n2)cc1,IC50,[1],> 100 µM
same,outcome,[2],inactive
CC(=O)O[C@@]12CO[C@@H]1C[C@H](O)[C@@]1(C)C(=O)[C@H](O)C3=C(C)[C@@H](OC(=O)[C@H](O)[C@@H](NC(=O)OC(C)(C)C)c4ccccc4)C[C@](O)([C@@H](OC(=O)c4ccccc4)[C@H]21)C3(C)C,inhibition,[2],0% (inactive)
COc1cc(C(=O)NCCc2ccc3c(c2)OCCO3)ccc1OCC(=O)N1CCOCC1,inhibition,[2],2% (inactive)
OCc1cn(-c2ccccc2)nc1-c1ccc2c(c1)OCCO2,inhibition,[2],0% (inactive)
CC(C)OC(=O)C1C2C=CC3(CN(Cc4cccs4)C(=O)C13)O2 (centres undefined),inhibition,[2],0% (inactive)
CCOc1ccc(N(CC(=O)NC2CCCC2)S(=O)(=O)c2c(C)[nH]c(=O)[nH]c2=O)cc1,inhibition,[2],0% (inactive)
CON(C)c1nc(Oc2ccc(=O)[nH]n2)nc(N(C)C)n1,inhibition,[2],1% (inactive)
Cc1nc2ccccc2c2oc(C(=O)NCc3ccccn3)cc12,inhibition,[2],2% (inactive)
COCCCn1c2nc3ccccc3nc2c2c(=O)n(-c3ccccc3OC)cnc21,inhibition,[2],11% (inactive)
CCN(CC)c1ccc(NC(=O)CN2C(=O)CC(C)(C)S(=O)(=O)c3ccccc32)c(C)c1,inhibition,[2],0% (inactive)
COc1cc(NC(=O)c2cc(OC)c(OC)c(OC)c2)c(OC)cc1NC(=O)CN1CCCCC1,inhibition,[2],1% (inactive)
COC(=O)c1cc(OC)c(OCc2cc(C(=O)OC)oc2C)c(OC)c1,inhibition,[2],2% (inactive)
CCOC(=O)C1CCN(Cc2ccc(F)c(Br)c2)CC1,inhibition,[2],0% (inactive)
N/C(=N/O)c1nc(N2CCCC2)nc(N(c2ccccc2)c2ccccc2)n1,inhibition,[2],7% (inactive)
O=c1c[n+]([O-])c2ccccc2n1OCc1ccccn1,inhibition,[2],4% (inactive)
CC1CCCCN1S(=O)(=O)c1ccc(NC(=O)c2cccs2)cc1 (centres undefined),inhibition,[2],0% (inactive)
CCCCN(CC)S(=O)(=O)N1CCC(C(=O)NCc2ccc(F)cc2)CC1,inhibition,[2],6% (inactive)
CCc1[nH]nc2c1C1(CCN(C(=O)OCc3ccccc3)CC1)C(C#N)=C(N)O2,inhibition,[2],0% (inactive)
Cn1ccnc1SCCC#N,inhibition,[2],7% (inactive)
CC(C)N(C(=O)CSc1nnc(-c2cc3ccccc3cc2O)n1Cc1ccco1)C(C)C,inhibition,[2],1% (inactive)
O=C(NCCc1c[nH]c2ccccc12)c1ccc(S(=O)(=O)NCc2ccco2)cc1,inhibition,[2],0% (inactive)
NC(=O)C1CCN(C(=O)c2cc3n(n2)C(C(F)(F)F)CC(c2ccco2)N3)CC1 (centres undefined),inhibition,[2],0% (inactive)
O=c1sc(Nc2ccccc2)nc2ccsc12,inhibition,[2],0% (inactive)
COc1cc(C2c3c(oc4c(C)cc(C)cc4c3=O)C(=O)N2Cc2cccnc2)cc(OC)c1OC (centres undefined),inhibition,[2],2% (inactive)
Cc1cccc(Cn2c(=O)n(Cc3ccco3)c(=O)c3ccccc32)c1,inhibition,[2],0% (inactive)
Cn1c(SC/C=C/c2ccccc2)nnc1-c1cnccn1,inhibition,[2],1% (inactive)
COc1ccc(C(=O)c2coc3ccc(O)c(CN4CCCCC4)c23)cc1,inhibition,[2],0% (inactive)
CCOc1ccc(N2CC(C(=O)Nc3cccc(C)c3C)CC2=O)cc1 (centres undefined),inhibition,[2],0% (inactive)
Cc1nc2nc(SCC(=O)NCc3ccco3)nn2c(C)c1Cc1ccccc1,inhibition,[2],0% (inactive)
CC(=O)Nc1cccc(OCC(O)Cn2cnc3ccccc32)c1 (centres undefined),inhibition,[2],0% (inactive)
CC(=O)N(C(C)=O)c1ncc2c([nH]c3ccccc32)c1C#N,inhibition,[2],0% (inactive)
COc1ccc(-n2nnnc2-c2cccc(OC)c2)cc1,inhibition,[2],0% (inactive)
Cc1ccc(C(=O)CCC2CCCC2=O)cc1 (centres undefined),inhibition,[2],0% (inactive)
Cn1c(=O)c2c(ncn2CC(O)CO)n(C)c1=O (centres undefined),inhibition,[2],0% (inactive)
COC1CCCCC1Nc1cccc(SC)c1 (centres undefined),inhibition,[2],0% (inactive)
O=C(N1CCN(c2ccccc2F)CC1)C12CC3CC(CC(C3)C1)C2,inhibition,[2],0% (inactive)
CCCCn1c(NCc2ccccc2O)nc2ccccc21,inhibition,[2],0% (inactive)
c1c2c(cc3sc(N4CCCCC4)nc13)OCCO2,inhibition,[2],4% (inactive)
O=C(NCc1ccc2c(c1)OCO2)C1CCC(CNS(=O)(=O)c2ccccc2)CC1 (centres undefined),inhibition,[2],0% (inactive)
O=C(c1cnc2n(c1=O)CCS2)N1CCc2ccccc21,inhibition,[2],2% (inactive)
CCN(CC)CCOC(=O)C1(c2ccc(OC)c(OC)c2)CCCC1,inhibition,[2],12% (inactive)
c1cncc(-c2nc3c4ccccc4nc(N4CCC(N5CCCCC5)CC4)n3n2)c1,inhibition,[2],0% (inactive)
Cc1cc(NC(c2cccnc2)c2c(C)[nH]c3ccccc23)no1 (centres undefined),inhibition,[2],0% (inactive)
CCN(CC(=O)O)S(=O)(=O)c1cc(Cl)ccc1Cl,inhibition,[2],0% (inactive)
COc1ccc(-n2c(COc3cccc(C)c3)nnc2SCC(=O)NCc2ccco2)cc1,inhibition,[2],5% (inactive)
CCOC(=O)c1cc(C)n(CCCN2CCOCC2)c1C,inhibition,[2],0% (inactive)
CCOC(=O)CSc1nnc(-c2ccc(NS(=O)(=O)c3ccc(C)cc3)cc2)o1,inhibition,[2],0% (inactive)
COC(=O)CSc1nc(C)c(C(C)=O)cc1C#N,inhibition,[2],10% (inactive)
CCOn1c(=O)c(=O)n(OCc2ccccc2)c2ccccc21,inhibition,[2],0% (inactive)
COc1ccc(C)cc1NC(=O)CSc1nnnn1Cc1ccccc1,inhibition,[2],2% (inactive)
c1cc2c(cc1Cn1cnnn1)OCO2,inhibition,[2],0% (inactive)
CC(=O)[C@H]1CC[C@H]2[C@@H]3CCC4=CC(=O)CC[C@]4(C)[C@H]3CC[C@]12C,inhibition,[2],5% (inactive)
COCCN(C(=O)CCC(=O)Nc1ccccn1)C(C(=O)NC1CCCC1)c1ccc(OC)cc1 (centres undefined),inhibition,[2],0% (inactive)
CCOC(=O)N1CCN(C(=O)c2c(-c3ccccc3)noc2C)CC1,inhibition,[2],0% (inactive)
Cc1nc(NCc2ccco2)c2oc3ccccc3c2n1,inhibition,[2],4% (inactive)

# From PubChem BioAssay
